Screening data as filed in PubChem.
CYP2C19 inh: blockers of cytochrome P450 2C19 activity – biochemical, luminescence, ADME assay, primary screen. CYP2C19 Supersomes, luciferin-H EGE luminescence, 30 min. inhibition, % at 5 µM. 96,000 tested, 21% active. AID 778, 2007;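 active = CYP2C19 inhibition above a set limit at 5 µM in the primary screen, cut at about 50% in these data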
Target sequence (P33261 whole entry, looked up): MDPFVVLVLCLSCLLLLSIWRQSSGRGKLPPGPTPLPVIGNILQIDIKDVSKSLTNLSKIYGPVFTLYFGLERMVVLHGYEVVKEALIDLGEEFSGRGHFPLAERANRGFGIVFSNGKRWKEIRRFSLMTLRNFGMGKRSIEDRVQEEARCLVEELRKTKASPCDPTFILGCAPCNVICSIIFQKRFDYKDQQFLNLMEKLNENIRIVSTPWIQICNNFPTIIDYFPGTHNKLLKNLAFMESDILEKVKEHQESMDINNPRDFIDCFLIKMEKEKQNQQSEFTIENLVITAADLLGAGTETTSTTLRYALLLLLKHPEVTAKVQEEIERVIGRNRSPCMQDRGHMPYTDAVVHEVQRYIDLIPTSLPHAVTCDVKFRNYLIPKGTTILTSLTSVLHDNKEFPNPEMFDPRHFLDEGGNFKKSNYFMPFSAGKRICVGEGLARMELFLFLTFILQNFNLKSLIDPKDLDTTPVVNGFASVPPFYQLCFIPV
Ecoli tolC: growth inhibitors of E. coli tolC mutant, primary screen, strain BW25113 ΔtolC::kan, 384-well; growth inhibition, % at 10 µM (by protocol); 65,000 tested, 2.2% active; AID 573, 2007; OD615;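 active = growth inhibition at or above a cutoff equal to the mean over every tested compound plus 3 SD, cut at about 60% in these data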;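 also: growth measured after 20 h incubation at 37 °C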
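Material: E. coli BW25113 ΔtolC::kan, tolC deletion mutant strain. Measure: percent growth inhibition. Schedule: 37 °C, 20 h exposure. Doses: single-point testing at 10 µM. Signal: A615 absorbance measurement. Buffer or medium: kanamycin-containing LB broth (50 µg/mL).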
CYP2C9 activ: human CYP2C9 activators, primary screen, biochemical, luminescence. activation factor at 5 µM. AID 1024, 2008. Cytochrome P450 2C9 (Homo sapiens), P11712. 96,000 tested, 1.4% active. recombinant CYP2C9, luciferin-H conversion; stronger effect = higher value; factor 1 = untreated enzyme, 0 = blocked;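 active = activation factor of 2 or more for CYP2C9 at a 5 µM dose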
CYP2C19 act: human CYP2C19 activators, primary screen, biochemical, luminescence | Cytochrome P450 2C19 (Homo sapiens), P33261 | recombinant CYP2C19, luciferin-H EGE luminescence; stronger effect = higher value; 0 = fully inhibited enzyme, 1 = untreated enzyme | activation factor at 5 µM | 96,000 tested, under 10 active;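 active = activation factor of at least 2 at 5 µM in the primary screen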
Ecoli WT expand: growth inhibitors of wild-type E. coli, primary screen, strain BW25113, expanded library, OD600. AID 710, 2007. OD600 absorbance. 98,000 tested, 0.15% active. growth inhibition, % at 100 µM;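 active = growth inhibition above about 50% at one test dose, limit read from the data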;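 also: growth measured after 20 h incubation at 37 °C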
CYP2C9 inh: blockers of cytochrome P450 2C9 activity – biochemical, luminescence, ADME assay, primary screen | P11712 | 96,000 tested, 20% active | CYP2C9 Supersomes, luciferin-H conversion | inhibition, % at 5 µM | AID 777, 2007;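 active = blocking of liver enzyme CYP2C9 beyond about 50% at 5 µM, limit read from the data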
Of the large screens only hits and unclear results are named; the others gave an inactive call. Most compounds without a hit are left out; they make up all but 29% or so of the library.

Cc1cccc(CCNC(=O)C2CCCN(S(=O)(=O)c3cnc[nH]3)C2)c1 (stereo unspecified)	CYP2C19 inh 92, CYP2C9 inh 77
CCOC(=O)c1ccc(N2C(=O)C(O)=C(C(C)=O)C2c2ccc(O)c(OC)c2)cc1 (stereo unspecified)	CYP2C9 inh 81
Cc1ccc(N2C(=O)C(Cl)=C(NCCO)C2=O)c(C)c1	none
Nc1nc(CN2CCN(Cc3ccccc3)CC2)nc(Nc2ccc3c(c2)OCCO3)n1	none
CCn1c(COc2ccccc2C)nnc1SCC(=O)N1CCN(c2ccccc2)CC1	none (no result: Ecoli tolC)
O=C(CSc1nnc2ccccn12)NCc1cccs1	none
O=C(c1ccco1)N1CCC(c2nc(-c3ccc(F)cc3)no2)CC1	none
CC(=O)c1sc(-c2c(C)nc3sccn23)nc1C1CCCC1	none (no result: Ecoli WT expand)
O=C(CN(Cc1ccc2c(c1)OCO2)C(=O)CNC(=O)c1ccco1)NC1CCCCC1	CYP2C19 inh 60.8, CYP2C9 inh 82.9
CCSc1nnc(-c2ccccc2NC(C)=O)c(=O)[nH]1	none
O=C(NCC1COc2ccccc2O1)C1CCCN(S(=O)(=O)c2cnc[nH]2)C1 (stereo unspecified)	CYP2C19 inh 90, CYP2C9 inh 50 (no result: Ecoli WT expand)
CC1CCCC(C(=O)O)N1C(=O)CCSSCCC(=O)N1C(C)CCCC1C(=O)O (stereo unspecified)	none (no result: Ecoli tolC)
CCC(C)(C)NC(=O)C(c1ccc(F)cc1)N(Cc1ccco1)C(=O)c1cnccn1 (stereo unspecified)	none
Cc1ccc(CCNC(=O)C2CCC(=O)N2C(C)C)cc1 (stereo unspecified)	none
O=C(O)CCSCC(=O)c1ccc2c(c1)OCCO2	none
CCOC(=O)c1ccc(Cn2cnc3ccccc3c2=O)cc1	CYP2C19 inh 62, CYP2C9 inh 55
CC(CCc1ccccc1)NC(=O)C1CCN(S(=O)(=O)N2CCCCC2)CC1 (stereo unspecified)	none
CCOC(=O)c1ccc(N2C(=O)c3n[nH]c(C)c3C2c2ccc(OC)c(OC)c2)cc1 (stereo unspecified)	CYP2C19 inh 82, CYP2C9 inh 78
CNc1nc(C)cc(C)c1S(=O)(=O)c1ccc(Cl)cc1	CYP2C19 inh 66.4 (no result: Ecoli tolC)
Cc1ccc(C(O)c2nc3ccccc3n2C(C)C)cc1 (stereo unspecified)	CYP2C19 inh 92
Cc1cccc(NC(=O)CCOc2ccccc2)c1	none (no result: Ecoli tolC)
O=C(NOC(=O)c1ccccc1Cl)c1cccs1	CYP2C9 inh 51 (no result: Ecoli tolC)
CCOC(=O)n1c(=O)n(Cc2ccc(Cl)cc2Cl)c2ccccc21	CYP2C19 inh 63 (no result: Ecoli tolC)
Cc1ccc(-c2ccc(/C=N/N3C(=O)C4C5C=CC(C6CC56)C4C3=O)o2)c([N+](=O)[O-])c1 (stereo unspecified)	none (no result: Ecoli tolC)
O=C(Nc1nnc(C2CC2)s1)C1Cc2ccccc2CN1S(=O)(=O)c1cccs1 (stereo unspecified)	CYP2C19 inh 100.0, CYP2C9 inh 67.4
COC(=O)c1[nH]c2ccc(C)cc2c1NC(=O)Nc1ccc(OC)cc1	CYP2C19 inh 54.3 (no result: Ecoli tolC)
CCOc1cc(CN2CCCCC2)ccc1OC	none
Cc1cc(C)n(Cc2n[nH]c(=S)n2Cc2ccccc2)n1	none (no result: Ecoli tolC)
CCOC(=O)c1ccc(Oc2nc(NC)nc(Nc3ccccc3)n2)cc1	none (no result: Ecoli tolC)
Cc1cc(S(=O)(=O)NC2CCCCC2)ccc1OCC(=O)NCc1ccccn1	CYP2C9 inh 54
Cc1ccc2c(c1)C1(OCCO1)C(=O)N2	none (no result: Ecoli tolC)
CC(C)Cc1nc(N2CCN(C(=O)C(C)C)CC2)c(C#N)c2c1CCC2	CYP2C19 inh 83.7, CYP2C9 inh 81.3
O=C(c1ccco1)N(Cc1ccco1)c1ccc(O)cc1	CYP2C9 inh 53.7
O=C1c2ccccc2C(Nc2ccccc2)N1c1cccnc1 (stereo unspecified)	CYP2C19 inh 70 (no result: Ecoli tolC)
O=C(CN1C(=O)c2ccccc2S1(=O)=O)N1CCN(Cc2ccc3c(c2)OCO3)CC1	none
Cc1nc(NC(=O)c2ccccc2)sc1-c1csc(NCc2ccco2)n1	CYP2C19 inh 89
O=C(CC1(O)C(=O)N(Cc2ccccc2)c2ccccc21)c1ccncc1 (stereo unspecified)	CYP2C19 inh 96, CYP2C9 inh 66
Cc1ccc(-c2nc3ccccc3c(=O)n2CCCn2ccnc2)cc1	none
CC(C)N1C(=O)CC2(CC[N+](C)(CCOC(=O)C(c3ccccc3)c3ccccc3)CC2)C1=O (stereo unspecified)	none (no result: Ecoli tolC)
O=C(COC(=O)c1ccccn1)NC1CCCCC1	CYP2C9 inh 77 (no result: Ecoli tolC)
